Screens as filed in PubChem.
Rows were chosen to be rich in hits. Some 3.5% of all compounds tested hit in one or more screens of this group.
RGS4 inh = human RGS4 inhibition. HEK293 M3R/RGS4 inducible, Fluo-4 calcium flux; hits give high values; triggered by carbachol at its EC20. AID 463165. 0.45% of 310,000 active. B-score at 10 µM;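 active means B-score, a plate-corrected calcium signal, over three deviations above library mean, with baseline fluorescence within five deviations of library mean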;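 further: RGS4 expression induced by doxycycline in cells with stable M3 receptor; B-score is computed from the integrated fluorescence ratio over baseline after carbachol; higher B-score means a larger calcium signal and so more RGS4 inhibition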
Target sequence (P49798 whole entry, looked up): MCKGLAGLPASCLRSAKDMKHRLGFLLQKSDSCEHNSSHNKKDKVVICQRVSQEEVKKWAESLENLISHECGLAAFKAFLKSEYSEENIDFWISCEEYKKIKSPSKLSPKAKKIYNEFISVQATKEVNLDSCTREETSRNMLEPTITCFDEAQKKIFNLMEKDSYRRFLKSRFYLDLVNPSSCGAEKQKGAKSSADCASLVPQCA
MrgX1 agonist = activates human MrgX1 receptor signaling; MrgX1-HEK293 cells, Fluo-4 calcium fluorescence, agonist mode; hits give high values; B-score at 10 µM; 0.44% of 310,000 active; Q96LB2;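 active means calcium response B-score plate-corrected fluorescence ratio at least 3 library SD, with starting fluorescence B-score inside 5 SD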
Target sequence (Q96LB2 whole entry, looked up): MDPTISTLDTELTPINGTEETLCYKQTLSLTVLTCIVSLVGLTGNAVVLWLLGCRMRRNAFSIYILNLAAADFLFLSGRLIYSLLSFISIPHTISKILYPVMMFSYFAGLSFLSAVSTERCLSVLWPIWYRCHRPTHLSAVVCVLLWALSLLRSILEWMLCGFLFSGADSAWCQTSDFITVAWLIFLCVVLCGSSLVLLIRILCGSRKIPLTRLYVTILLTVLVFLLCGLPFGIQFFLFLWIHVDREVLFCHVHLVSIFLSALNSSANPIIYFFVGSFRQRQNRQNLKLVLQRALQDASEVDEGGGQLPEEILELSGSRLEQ
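Assay system: stable human MrgX1 HEK293 cell line. Quantity: 15,000 cells per well. Schedule: cells plated overnight, dye loaded 0.5 h 37 °C, 0.5 h room temperature. Detection: Fluo-4 NW calcium-flux fluorescence, kinetic read. Read-out basis: peak-minus-minimum fluorescence over baseline, converted to B scores. Control set: positive and negative control wells on each plate.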
RGS4 act = RGS4 potentiation or activation; HEK293 M3R/inducible RGS4, carbachol calcium flux Fluo4; hits give low values; B-score at 10 µM; 0.92% of 310,000 active;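 active means B-score of the integrated calcium signal more than 4 SD below the library mean, with starting fluorescence not abnormally high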;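 further: negative B-score means reduced calcium response which marks RGS4 activation or potentiation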
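Also added: carbachol at ECmax as muscarinic agonist stimulus; Assay system: HEK293 cells with stable M3R and inducible RGS4; Timing: overnight RGS4 induction, 30 min dye load 37 °C, 20 min compound RT; Measured by: Fluo4-AM (2 µM) calcium-flux fluorescence, kinetic read.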
MrgX1 antag = antagonists of human MrgX1 receptor | 1.3% of 310,000 active | B-score at 10 µM | Q96LB2 | MRGX1-HEK293 calcium flux, Fluo-4, BAM8-22 antagonism; hits give low values;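 active means calcium-response B-score plate-corrected more than 3 library SD below zero, starting fluorescence within 5 deviations, no agonist response on first addition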;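 further: peak minus trough fluorescence over baseline after final BAM8-22 challenge near maximal dose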
MrgX1 allo act = allosterically activates human MrgX1 receptor signaling | Q96LB2 | MrgX1-HEK293, Fluo-4 calcium flux, FDSS; hits give high values | B-score at 10 µM | 0.63% of 310,000 active;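 active means plate-corrected calcium response at least 3 library SD above typical, normal starting fluorescence, not activating the receptor alone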;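 further: compound read alongside a low EC10 to EC30 dose of BAM8-22 agonist; peak minus trough fluorescence over baseline measured at the second addition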
RGS4 act valid = confirmation of RGS4 activators | inhibition, % at 10 µM | shares compounds with RGS4 act | 89% of 1,100 active | HEK293 M3R/RGS4 inducible, carbachol calcium flux Fluo4;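 active means inhibition above 3 SD of the buffer control wells, cut at about 41% in these data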;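 further: signal is the integrated peak-minus-minimum Fluo4 fluorescence over baseline ratio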
RGS4 act ctr = counter-screen for RGS4 activators: effect in non-induced cells; shares compounds with RGS4 act; HEK293 M3R non-induced RGS4, Fluo4 calcium flux; after carbachol challenge at its EC90; inhibition, % at 10 µM; 82% of 1,100 active;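 active means inhibition exceeding 3 SD of buffer-only control wells, cut at about 26% in these data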;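 further: percent drop in integrated peak-minus-baseline over baseline Fluo4 ratio after carbachol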
* hit, by the source's call; i = inactive; / = no result shown.

SMILES	RGS4 inh	MrgX1 agonist	RGS4 act	MrgX1 antag	MrgX1 allo act	RGS4 act valid	RGS4 act ctr
O=C1CCCN1S(=O)(=O)c1ccccc1	i	i	-7.89*	i	i	50.0*	0.0
Nc1cc(S(=O)(=O)N2CCCCC2)ccc1Oc1ccccc1	i	i	i	i	i	/	/
Cc1cc(NC(=O)Nc2cccc(Cl)c2)n(-c2ccccn2)n1	i	i	i	i	i	/	/
CN(C)CCC(=O)N1c2ccccc2Sc2ccc(Cl)cc21	i	i	-14.3*	i	i	93.5*	98.3*
CN(C)CC(=O)N1c2ccccc2Sc2ccc(Cl)cc21	i	i	-7.97*	i	i	91.0*	69.3*
O=c1[nH]c(/C=C/c2ccc3c(c2)OCO3)c([N+](=O)[O-])c(=O)[nH]1	i	i	i	i	i	/	/
O=C(Nc1ccccc1)NC1CCCCNC1=O (configuration not stated)	i	i	i	i	i	/	/
CSCC[C@H](NC(=O)c1ccco1)c1nnc2ccccn12	i	i	i	i	i	/	/
Cc1ccc(N)c(C(O)(C(F)(F)F)C(F)(F)F)c1	i	i	i	i	i	/	/
COc1ccc(C(CC(=O)c2ccccc2)CC(=O)c2ccccc2)cc1OC	i	i	i	-6.66*	i	/	/
OCCN(CC#CC(O)(c1ccccc1)C1CCCCC1)CCO (configuration not stated)	i	i	i	i	i	/	/
COP(=O)(OC)c1nc(-c2ccc([N+](=O)[O-])cc2)oc1N1CCCCC1	i	33*	i	i	i	/	/
CCN(Cc1nc(-c2cccc(C)c2)no1)C(=O)c1ccc2c(c1)OCO2	i	i	i	i	i	/	/
O=C(CN1CCCCCC1)N1c2ccccc2Sc2ccccc21	i	i	-10.6*	i	i	91.5*	91.8*
O=C(COc1ccc(S(=O)(=O)NC2CCCCC2)cc1)NCc1cccnc1	i	i	i	i	i	/	/
CCCCn1c(N)c(N(CC(C)C)C(=O)c2ccc(OCc3c(C)noc3C)cc2)c(=O)[nH]c1=O	i	i	i	i	i	/	/
Nc1ccc2c(c1)C(=O)C(=O)c1ccccc1-2	i	i	-8.66*	i	i	68.0*	48.3*
O=C(Nc1ccc(S(=O)(=O)N2CCOCC2)cc1)c1cc(-c2cc(Cl)ccc2O)n[nH]1	i	i	-8.38*	i	i	93.0*	70.8*
Cc1ccc(OCc2cc(C(=O)N3CCc4sccc4C3)no2)cc1C	i	i	-7.73*	i	i	81.0*	44.3*
Nc1ncnc2c1ncn2[C@@H]1O[C@H](CO)C[C@@H]1O	i	i	i	i	i	/	/
Cc1ccc(NC(=O)COC(=O)c2ccc(=O)n(Cc3ccccc3)n2)cc1F	i	i	i	i	i	/	/
COC(=O)c1c(N2C(=O)Nc3ccccc3N2O)sc2c1CCCC2	i	i	i	i	i	/	/
Cc1cccc2cc3c(N)c(C(=O)Nc4ccc(N5CCOCC5)cc4)sc3nc12	i	i	-11.3*	-5.44*	i	92.5*	73.8*
CCOC(=O)C1(CC2CC2)CCN(Cc2ccc(C(=O)OC)cc2)CC1	i	i	-8.73*	i	i	93.0*	48.8*
CC(NC(=O)CN1CCCC1)C12CC3CC(CC(C3)C1)C2 (configuration not stated)	i	i	i	i	i	/	/
SMILES	RGS4 inh	MrgX1 agonist	RGS4 act	MrgX1 antag	MrgX1 allo act	RGS4 act valid	RGS4 act ctr
CC(C)Cn1c(/C=C/c2ccco2)nc2ccccc21	i	i	i	i	i	/	/
CN(C(=O)CCc1nnc(CCCCc2ccccc2)o1)C1CC(C)(C)NC(C)(C)C1	i	i	i	-5.76*	i	/	/
O=c1cc(-c2ccccc2Cl)oc2ccc([N+](=O)[O-])c(O)c12	i	i	i	i	i	/	/
CCn1cc(-c2ccccc2)c(C(=O)O)c1-c1ccc(OC)cc1	i	i	i	i	i	/	/
COc1cc(/C=C2\C(=N)N3N=CSC3=NC2=O)cc(Br)c1OC(=O)c1ccco1	i	34.1*	i	i	i	/	/
COc1ccccc1C(=O)NCC(c1cccs1)N1CCc2ccccc21 (configuration not stated)	i	i	-7.77*	i	i	61.5*	36.3*
O=c1/c(=C\c2cccc(O)c2)sc2nc(-c3ccccc3)c(-c3ccccc3)n12	i	i	i	i	i	/	/
COc1ccc(C2C=C(C)Nc3ncnn32)cc1 (configuration not stated)	i	i	i	i	i	/	/
O=C(c1cc(-c2cccc(Cl)c2)nc2ccccc12)N1CCN(c2ccccn2)CC1	i	i	-8.38*	i	i	56.0*	0.0
O=C(NC(=S)Nc1ccc(CN2CCOCC2)cc1)c1ccc(-c2cccc(Cl)c2)o1	i	i	-9.92*	i	i	93.5*	91.3*
c1ccc(Cn2c(CN3CCCC3)nc3ccccc32)cc1	i	i	-8.53*	i	i	0.0	83.8*
COc1cc(C)ccc1NC(=O)Cc1csc(NC(=O)Nc2ccccc2OC)n1	i	i	-10.1*	i	i	94.0*	90.8*
Cc1cn2nc(N)c3ccccc3c2n1	/	i	/	i	i	/	/
C/C(=N\NC(=O)c1nnn(-c2nonc2N)c1CN(C)c1ccccc1)c1ccccn1	i	i	i	i	i	/	/
COC(=O)c1c(C)[nH]c(C(=O)OCC(=O)N(CC(C)C)c2c(N)n(Cc3ccccc3)c(=O)[nH]c2=O)c1C	i	i	i	i	i	/	/
CCCCc1cn([C@@H](CCCCN)C(=O)N2CCNCC2)nn1	i	i	i	i	i	/	/
CCSc1nnc2c(n1)[nH]c1c(C)cccc12	i	i	i	i	i	/	/
Cc1ccccc1/C(N)=N/O	i	i	i	i	i	/	/
